According to ChEMBL document CHEMBL1151326, “Phytoalexins from hairy roots of Hyoscyamus albus treated with methyl jasmonate” (1998):
Values after ≈ are worked out from the molar mass of the structure shown. Active and inactive are the calls of the source. No cut-off for these calls is given here.

Experiments:
Bacillus subtilis = assay: Antibacterial activity against Bacillus subtilis after 2 days by agar plate dilution method; format: functional; settings: 48 h
Outline: (§1)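 Agar plate dilution: each sample concentration is incorporated into soybean casein digest (SCD) agar. Gram-positive bacteria are applied to the agar surface and incubated 2 days at 30 °C. Activity is judged by whether colonies form.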

Staphylococcus aureus = assay: Antibacterial activity against Staphylococcus aureus after 2 days by agar plate dilution method; format: functional; settings: 48 h; outline: as §1
Botrytis cinerea = assay: Antifungal activity against Botrytis cinerea after 2 days by agar plate dilution method; format: functional, organism-based
Outline: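 Agar plate dilution: each sample concentration is incorporated into potato dextrose (PD) agar. Fungus is applied to the agar surface and incubated 2 days at 30 °C. Activity is judged by whether spores form.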

MIC (Bacillus subtilis)	MIC (Staphylococcus aureus)	Compound	Activity (Botrytis cinerea)
100 µg/mL (≈ 458 µM)	100 µg/mL (≈ 458 µM)	C=C(C)[C@@H]1CC[C@@]2(C1)C(C)=CC(=O)C[C@H]2C [SOLAVETIVONE]	
250 µg/mL (≈ 752 µM)	100 µg/mL (≈ 301 µM)	C=C(C)[C@@H]1C[C@@H](OC(=O)C=C(C)C)[C@@]2(C1)C(C)=CC(=O)[C@H](O)[C@H]2C	
250 µg/mL (≈ 752 µM)	100 µg/mL (≈ 301 µM)	C=C(C)[C@@H]1C[C@@H](OC(=O)/C(C)=C/C)[C@@]2(C1)C(C)=CC(=O)[C@H](O)[C@H]2C	Active
500 µg/mL (≈ 2000 µM)	500 µg/mL (≈ 2000 µM)	C=C(C)[C@@H]1C[C@@H](O)[C@@]2(C1)C(C)=CC(=O)[C@H](O)[C@H]2C	
250 µg/mL (≈ 780 µM)	250 µg/mL (≈ 780 µM)	C=C(C)[C@@H]1C[C@@H](OC(=O)C(C)C)[C@@]2(C1)C(C)=CC(=O)[C@H](O)[C@H]2C	
